TAAR1 antag: antagonists of human TAAR1; Q96RJ0; CHO RD-HGA16 TAAR1, Fluo-8 calcium fluorescence, antagonist; inhibition, % at 3 µM; actives 1.5% (n = 360,000);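 active means inhibition above a per-plate cutoff, the mean inhibition of test compounds on that plate plus 3 SD, cut at about 49% in these data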;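 further: 0% = DMSO plus EC80 beta-PEA response and 100% = DMSO alone without agonist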
Target sequence (Q96RJ0 whole entry, looked up): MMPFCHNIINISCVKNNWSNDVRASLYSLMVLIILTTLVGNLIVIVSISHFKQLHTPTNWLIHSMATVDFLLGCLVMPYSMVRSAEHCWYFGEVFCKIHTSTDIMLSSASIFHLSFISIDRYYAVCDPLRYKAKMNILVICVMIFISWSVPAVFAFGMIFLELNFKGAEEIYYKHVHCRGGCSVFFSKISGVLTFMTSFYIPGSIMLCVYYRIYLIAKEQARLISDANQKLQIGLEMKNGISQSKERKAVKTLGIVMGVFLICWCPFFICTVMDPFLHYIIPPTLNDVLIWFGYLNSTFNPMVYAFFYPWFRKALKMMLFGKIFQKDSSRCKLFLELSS
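Assay system: RD-HGA16 CHO cells with stable hTAAR1 and Gα16 / Reagent: EC80 β-phenethylamine stimulus / Doses: 3 µM, single point / Timing: dye loading 75 min at 37 °C, then 30 min room temperature / Measured by: Fluo-8 intracellular calcium dye fluorescence, real-time kinetic reads / Controls: vehicle wells and EC80 agonist wells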
B2AR ag: human beta-2 adrenergic receptor agonism by FAP; P07550; Am2.2-beta2AR cells, FAP receptor internalization, flow cytometry; response, % (test concentration not listed); actives 0.43% (n = 340,000);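 active means response above a set limit, near 3 SD of response in nonfluorescent compounds, cut at about 42% in these data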
HTR2A ag: agonists of mouse serotonin 5-HT2A receptor (HTR2A) | CHO-K1 mHTR2A beta-arrestin complementation, luminescence; percent of 30 µM serotonin response | activation, % at 7.6 µM | actives 0.66% (n = 360,000) | AID 624169;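 active means activation above a run cutoff, the mean activation of all tested compounds plus 3 SD, cut at about 14% in these data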;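 further: 0% = plate median of compound wells and 100% = 30 µM serotonin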
MC4R barr agon: activates human MC4R beta-arrestin recruitment; activation, % at 8.9 µM; actives 0.98% (n = 360,000); U2OS MC4R beta-arrestin complementation, luminescence; percent of melanotan II response, DMSO zero; P32245; AID 540308;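 active means activation above a per-plate cutoff, the mean activation of sample wells on that plate plus 3 SD, cut at about 8% in these data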
Target sequence (P32245 whole entry, looked up): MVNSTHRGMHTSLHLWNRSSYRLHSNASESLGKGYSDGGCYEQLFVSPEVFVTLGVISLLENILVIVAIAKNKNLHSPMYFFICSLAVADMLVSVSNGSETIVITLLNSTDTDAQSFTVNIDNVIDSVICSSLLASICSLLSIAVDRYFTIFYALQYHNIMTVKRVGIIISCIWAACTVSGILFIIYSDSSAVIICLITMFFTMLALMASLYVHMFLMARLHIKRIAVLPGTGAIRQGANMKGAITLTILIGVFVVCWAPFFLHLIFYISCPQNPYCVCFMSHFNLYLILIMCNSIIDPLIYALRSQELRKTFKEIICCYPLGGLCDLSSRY
TAAR1 agonist: agonists of human TAAR1 | Q96RJ0 | CHO RD-HGA16 TAAR1, Fluo-8 calcium fluorescence; vehicle wells 0%, saturating PEA agonist 100% | activation, % at 3 µM | actives 0.99% (n = 360,000) | AID 624467;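 active means activation above the mean activation of all test compounds in the run plus 3 SD, cut at about 38% in these data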
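System: CHO RD-HGA16 cells carrying human TAAR1 plus Gα16; Incubation: 17-24 h seeding, 75 min 37 °C dye, 30 min RT; Measured by: Fluo-8 fluorescence, 5 s baseline then 140 s kinetic read; Control set: DMSO and PEA EC100; Replication: single well for each compound.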
MC4R antag cAMP: antagonists of human melanocortin 4 receptor (MC4R). AID 540295. inhibition, % at 6.5 µM. actives 0.48% (n = 360,000). P32245. MC4R-expressing cells, MTII-stimulated cAMP, LANCE TR-FRET;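 active means inhibition above its plate's cutoff, the mean of tested wells on that plate plus 3 SD, cut at about 29% in these data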;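 further: 0% = Melanotan II alone and 100% = Melanotan II plus saturating MCL0020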
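System: U2OS-MC4R stable cell line; Technique: Eu-cAMP/anti-cAMP TR-FRET, emission 671 nm; Repeats: single well per compound; Also added: Melanotan II; Dosing: one concentration, 6.5 µM nominal; Schedule: 30-min compound, 1-h challenge, 1-h detection, room temperature.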
MC4R barr ag: human MC4R beta-arrestin agonism confirmation; shares compounds with MC4R barr agon; U2OS MC4R beta-arrestin recruitment, luminescence; scaled DMSO 0%, Melanotan II 100%; activation, % at 8.9 µM; actives 31% (n = 2,400); AID 602192;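 active means mean activation across replicates above the hit cutoff set in the earlier primary screen, cut at about 8% in these data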
MOR-DOR barr ag: counter-screen for MC4R agonists: agonists of mu-delta opioid heterodimer | actives 5.8% (n = 2,400) | U2OS PathHunter beta-arrestin, beta-gal luminescence; percent of deltorphin B response, DMSO zero | activation, % at 9.2 µM | shares compounds with MC4R barr agon;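 active means mean activation across replicates exceeds the hit threshold derived in the earlier primary screen, cut at about 18% in these data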;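 further: 100% = deltorphin B at 0.9 µM final and 0% = DMSO alone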
Numbers without * were called inactive; i = inactive; nt = no result shown. Most compounds without a hit are left out; they make up all but 4.3% or so of the library.

SMILES	TAAR1 antag	B2AR ag	HTR2A ag	MC4R barr agon	TAAR1 agonist	MC4R antag cAMP	MC4R barr ag	MOR-DOR barr ag
O=C1c2cccc3cccc(c23)C(=O)N1CC1CCN(CC(O)COc2ccc3ccccc3c2)CC1 (centres undefined)	-13.9	81.9*	0.5	54.5*	10.6	-3.1	22.0*	15.8
CN(C(=O)Nc1ccccc1)C1CCCc2ccccc21 (centres undefined)	-11.8	2.8	1.0	-0.2	2.8	11.2	nt	nt
O=C(CCn1cccn1)Nc1ccc2c(c1)OCCO2	-1.4	4.8	0.6	-0.4	1.2	5.8	nt	nt
Cc1cc(CN2CCCC(C(=O)Nc3ccc(-c4nc5ccccc5[nH]4)cc3)C2)n[nH]1 (centres undefined)	-16.7	9.8	-7.8	-0.1	2.2	11.9	nt	nt
COc1ccc(NC(=S)N/N=C/c2ccc(F)c(F)c2)cc1	-12.8	-3.4	0.4	13.7*	1.5	12.4	2.7	7.1
O=C1CCc2cc(S(=O)(=O)N3CCN(c4ccc(F)cc4)CC3)cc3c2N1CC3	-12.2	-0.1	6.7	12.6*	4.4	-4.0	3.5	4.4
O=C(c1cnc2ccc3ccccc3c2c1)c1cc(F)ccc1O	36.6	-5.1	-2.3	22.1*	33.2	7.8	-4.3	4.8
Cc1csc2nc(O)c(C(=O)NCCC3=CCCCC3)c(=O)n12	-14.6	0.1	2.4	14.3*	12.0	-3.8	-0.9	2.9
COCCCN1CCN(C2Cc3ccccc3Sc3ccc(Cl)cc32)CC1 (centres undefined)	6.5	14.8	-3.3	12.8*	11.2	2.9	1.3	11.4
Cc1ccc(NC(=S)N2CCC(c3nc4ccccc4s3)CC2)cc1C	18.7	-1.5	3.8	3.7	6.3	5.2	nt	nt
O=S(=O)(Nc1ccc(-n2cccc2)cc1)c1ccc(Cl)c(Cl)c1	-17.2	-240.0	-4.4	5.7	0.7	-4.0	nt	nt
Cc1ccc(Oc2cc([N+](=O)[O-])cc3c2C(=O)Nc2ccccc2O3)cc1	18.8	-67.0	-0.1	13.7*	4.8	6.5	1.9	7.7
COc1cc(/C=C/C(=O)OCC(=O)Nc2cc(C(F)(F)F)ccc2N2CCOCC2)ccc1O	-2.8	-1.0	-3.1	23.6*	6.3	2.8	4.6	14.8
Nc1nonc1-n1nnc(C(=O)N/N=C/c2ccc(OCc3ccccc3)cc2)c1CNc1ccccc1	-19.4	-5.5	0.5	25.4*	0.1	7.9	4.9	3.5
CC(C)(C)c1ccc(CC(=O)N2CCC2(C)C(=O)O)cc1 (centres undefined)	-21.1	nt	-3.5	-1.7	3.9	3.2	nt	nt
O=C(NCCc1ccccc1)[C@@H]1CC=C[C@@H]2CCN(Cc3ccc(Cl)c(Cl)c3)C(=O)[C@@H]21	17.4	7.3	2.2	12.0*	31.9	-3.2	9.3*	7.6
CCC(C)(C)n1nnnc1C(c1cc2ccc(OC)cc2[nH]c1=O)N1CCc2ccccc21 (centres undefined)	15.1	-2.0	0.3	4.6	6.5	-0.6	nt	nt
COc1cccc(C(=O)N[C@H](C(=O)N2CCC[C@H]2C(=O)NC2CCCC2)c2ccccc2)c1	-11.7	nt	nt	nt	1.5	nt	nt	nt
Cc1ccc(NC(=O)c2nc(S(=O)(=O)Cc3ccccc3)ncc2Cl)cc1	28.2	12.9	-4.3	-4.2	-3.0	11.2	nt	nt
COC(=O)[C@]12C[C@H](CC(=O)NCc3ccc(C)o3)C(=O)N(Cc3ccccc3)C1=C[C@H](C(C)C)O[C@@H]2C1CC1	-20.1	nt	nt	nt	-1.1	nt	nt	nt
Cc1csc(SCC(=O)NCCc2ccc(Cl)cc2)n1	-1.9	2.0	0.3	-3.3	0.6	3.1	nt	nt
COc1ccc(NC(=O)[C@@H]2CC=C[C@@H]3CCN(Cc4ccc(Cl)c(Cl)c4)C(=O)[C@@H]32)cc1	10.5	15.2	-4.5	12.9*	12.4	4.4	10.9*	2.8
CC(=O)N1CCN(C(=O)c2[nH]c(C(F)(F)F)nc2-c2ccccc2)CC1	3.2	nt	9.9	nt	0.1	nt	nt	nt
COc1ccc(OC)c(NC(=O)c2cc(-c3cc(C)ccc3O)n[nH]2)c1	28.9	-5.9	6.3	10.1*	6.3	0.3	2.0	14.7
CCOc1ccc(CNC(=O)CCc2cn(Cc3ccccc3)c3ccccc23)cc1	-12.3	-5.8	-2.8	13.2*	2.9	4.3	10.0*	7.5
SMILES	TAAR1 antag	B2AR ag	HTR2A ag	MC4R barr agon	TAAR1 agonist	MC4R antag cAMP	MC4R barr ag	MOR-DOR barr ag
CCOC(=O)C1(Cc2cccc(OC)c2)CCN(C/C=C/c2ccccc2)CC1	-8.3	-2.8	-5.7	12.5*	4.1	-2.1	10.3*	9.9
Cc1cc(C)cc(NC(=O)Cc2ccc(-n3cccc3)cc2)c1	27.0	-4.9	-4.9	9.7*	17.8	8.8	2.5	4.1
CC(=O)c1cccc(NC(=O)CSc2ccc(-c3ccco3)nn2)c1	-1.4	-18.1	0.6	0.2	2.0	16.5	nt	nt
Cc1ccc(C)c(NC(=O)C(C)N2C(=O)c3ccccc3C2=O)c1 (centres undefined)	-1.8	2.3	3.6	-0.3	4.8	-5.8	nt	nt
O=C(CSc1nc(-c2ccc(F)cc2)cs1)Nc1ccccn1	23.6	10.4	5.6	24.0*	1.8	-3.5	2.0	13.5
Cc1ccc(C)c(C(O)c2ncc(-c3ccccc3F)[nH]2)c1 (centres undefined)	-6.5	nt	3.2	-2.5	13.2	-2.6	nt	nt
N#CC(=Cc1ccccn1)c1nc(-c2ccc(Cl)cc2)cs1	-7.8	nt	-3.6	17.3*	-0.9	0.8	3.1	3.5
CCc1ccc(NC(=O)c2ccc3c(c2)C(=O)N(Cc2ccco2)C3=O)cc1	1.9	-5.0	-1.4	11.4*	-0.5	-9.9	5.6	2.8
O=C(COc1ccccc1)Nc1nc2cc3c(cc2s1)OCCO3	6.5	7.8	-3.2	13.9*	0.1	4.8	6.4	0.7
C#CCn1c2ccccc2c2nc3ccccc3nc21	-3.8	3.2	1.6	10.7*	4.0	-1.6	-0.3	4.9
CCc1cc(C(=O)Nc2cc(S(=O)(=O)N3CCCCC3)ccc2N2CCN(C)CC2)sc1C	-3.9	nt	0.3	-1.6	5.4	2.0	nt	nt
CC(C)c1ccc(NC(=O)Cn2ncn3c(cc4ccccc43)c2=O)cc1	-12.5	5.5	-0.8	12.5*	-1.3	4.2	1.6	8.2
CCN1/C(=C/c2ccc3cc(C)ccc3[n+]2CC)Sc2cc(C)c(C)cc21	17.7	i	-3.1	28.6*	14.3	-10.7	78.5*	11.0
CCc1ccc(/C=C(\C#N)C(=O)NC2CCS(=O)(=O)C2)cc1 (centres undefined)	-10.8	3.7	3.8	-0.5	6.3	-7.0	nt	nt
